Structures are written as SMILES. Values after ≈ are worked out from the molar mass of the structure shown. Where only a bound is given, the exact number is not on record here.

One data set concerns Staphylococcus aureus. The data set is described as follows: In vitro antibacterial activity against Staphylococcus aureus X1.1. Format: functional.
Another data set concerns Streptococcus pneumoniae. The data set is described as follows: In vitro antibacterial activity against Streptococcus pneumoniae PARK. It is filed as functional.
The subject of the next data set is Klebsiella pneumoniae. The data set is described as follows: In vitro antibacterial activity against Klebsiella X26. Format: functional.
Data set [1] has as its system Staphylococcus epidermidis. The data set is described as follows: In vitro antibacterial activity against Staphylococcus epidermidis 222. Format: functional.
A further data set deals with Haemophilus influenzae. Kind of data set: In vitro antibacterial activity against Haemophilus influenza C.L. It is filed as functional.
The next data set relates to Klebsiella aerogenes. Kind of data set: In vitro antibacterial activity against Enterobacter aerogenes C32. It is filed as functional.
The next data set concerns Escherichia coli. The data set is described as follows: In vitro antibacterial activity against Escherichia coli EC14. Format: functional.
The next data set concerns Pseudomonas aeruginosa. Kind of data set: In vitro antibacterial activity against Pseudomonas PS72. Format: functional.
Data set [2] can be described thus: Plasma half-life in rats after intravenous administration. It is filed as ADME, organism-based. Particulars: rat. Put shortly:
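Male Sprague-Dawley rats were given 20 mg/kg IV in 0.9% saline through an indwelling jugular cannula, which was also used for serial blood sampling. Plasma and cumulative urine (citrate pH 6.5, metabolism cages) were collected over 6 h and stored at -70 °C. Levels were measured by agar well diffusion bioassay against standard curves in plasma or citrate. Half-life = 0.693/β; recovery as % of dose.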

A short description of data set [3]: Plasma half-life in human after intravenous administration. It is filed as ADME, organism-based.
Data set [4] can be described thus: Plasma half-life in monkey after intravenous administration. It is filed as ADME, organism-based. Particulars: simiiformes. Put shortly: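 Male rhesus monkeys (n = 3) dosed iv at 30 mg/kg in 0.9% saline; plasma sampled from cephalic vein over 3 h. Drug levels by agar well diffusion bioassay (E. coli ATCC4157 or Proteus providentia XC24) against standard curves in spiked plasma. Samples stored at -70 °C. Half-life = 0.693/β, β the terminal slope of plasma vs time curve.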

Regarding `N#CC1=C(C(=O)O)N2C(=O)[C@@H](NC(=O)CSc3ccccc3)CN2C1`, the MIC with Staphylococcus aureus turned out to be 4 µg/mL (≈ 11.2 µM); in the data set on Streptococcus pneumoniae, 0.5 µg/mL (≈ 1.4 µM); in the data set on Klebsiella pneumoniae, 16 µg/mL (≈ 44.6 µM); in [1], 8 µg/mL (≈ 22.3 µM); with Haemophilus influenzae it was 32 µg/mL (≈ 89.3 µM); in the data set with Klebsiella aerogenes it was 128 µg/mL (≈ 357 µM). In addition, the figures for the MIC in the data set on Escherichia coli and in the data set with Pseudomonas aeruginosa were 32 µg/mL (≈ 89.3 µM) and greater than 128 µg/mL, respectively.

For `CS(=O)(=O)C1=C(C(=O)O)N2C(=O)[C@@H](NC(=O)/C(=N/OCCCF)c3csc(N)n3)CN2C1`, the MIC stood at 8 µg/mL (≈ 16.3 µM) in the data set on Staphylococcus aureus; 0.06 µg/mL (≈ 0.122 µM) in the data set on Streptococcus pneumoniae; 0.03 µg/mL (≈ 0.0612 µM) in the data set with Klebsiella pneumoniae; 16 µg/mL (≈ 32.6 µM) in data set [1]; 0.125 µg/mL (≈ 0.255 µM) against Haemophilus influenzae; 0.125 µg/mL (≈ 0.255 µM) with Klebsiella aerogenes. In addition, the MIC stood at 0.03 µg/mL (≈ 0.0612 µM) against Escherichia coli and 128 µg/mL (≈ 261 µM) against Pseudomonas aeruginosa.

Take `N#CC1=C(C(=O)O)N2C(=O)[C@@H](NC(=O)Cn3cnnn3)CN2C1`: the MIC (against Staphylococcus aureus; against Streptococcus pneumoniae; against Klebsiella pneumoniae; in data set [1]; in the data set on Haemophilus influenzae; against Klebsiella aerogenes) was greater than 128 µg/mL throughout. Further, the MIC against Escherichia coli and in the data set on Pseudomonas aeruginosa was greater than 128 µg/mL each time.

For `CCCCO/N=C(/C(=O)N[C@H]1CN2CC(S(C)(=O)=O)=C(C(=O)O)N2C1=O)c1csc(N)n1`, the MIC against Staphylococcus aureus amounted to 4 µg/mL (≈ 8.22 µM); with Streptococcus pneumoniae, 0.06 µg/mL (≈ 0.123 µM); in the data set on Klebsiella pneumoniae it was 0.03 µg/mL (≈ 0.0617 µM); in data set [1], 4 µg/mL (≈ 8.22 µM); in the data set on Haemophilus influenzae, 0.125 µg/mL (≈ 0.257 µM); against Klebsiella aerogenes, 1 µg/mL (≈ 2.06 µM). Further, the MIC against Escherichia coli was 0.25 µg/mL (≈ 0.514 µM); with Pseudomonas aeruginosa, greater than 128 µg/mL.

For the compound `CO/N=C(\C(=O)N[C@@H]1C(=O)N2C(C(=O)O)=CCS[C@H]12)c1csc(N)n1` [CEFTIZOXIME], the values for the half-life in data set [2], in data set [3] and in data set [4] were 15 min, 96 min and 44 min, respectively.

As to `CCCCO/N=C(/C(=O)N[C@H]1CN2CC(C#N)=C(C(=O)O)N2C1=O)c1csc(N)n1`, the MIC worked out at 16 µg/mL (≈ 36.9 µM) in the data set with Staphylococcus aureus; 0.125 µg/mL (≈ 0.288 µM) in the data set on Streptococcus pneumoniae; 0.06 µg/mL (≈ 0.138 µM) with Klebsiella pneumoniae; 16 µg/mL (≈ 36.9 µM) in [1]; 0.125 µg/mL (≈ 0.288 µM) against Haemophilus influenzae; 2 µg/mL (≈ 4.61 µM) against Klebsiella aerogenes. In addition, the MIC with Escherichia coli is 1 µg/mL (≈ 2.31 µM); in the data set with Pseudomonas aeruginosa, greater than 128 µg/mL.

With `N#CC1=C(C(=O)O)N2C(=O)[C@@H](NC(=O)/C(=N/OCCBr)c3csc(N)n3)CN2C1`, the MIC in the data set on Staphylococcus aureus worked out at 8 µg/mL (≈ 16.5 µM); with Streptococcus pneumoniae, 0.125 µg/mL (≈ 0.258 µM); in the data set with Klebsiella pneumoniae, 0.06 µg/mL (≈ 0.124 µM); in data set [1] it was 4 µg/mL (≈ 8.26 µM); with Haemophilus influenzae it was 0.125 µg/mL (≈ 0.258 µM); in the data set on Klebsiella aerogenes, 0.5 µg/mL (≈ 1.03 µM). For the same compound, the MIC with Escherichia coli is 0.125 µg/mL (≈ 0.258 µM); against Pseudomonas aeruginosa, greater than 128 µg/mL.

On to `CCCS(=O)(=O)C1=C(C(=O)O)N2C(=O)[C@@H](NC(=O)/C(=N/OCC(F)(F)F)c3csc(N)n3)CN2C1`, for which the MIC turned out to be 16 µg/mL (≈ 29.6 µM) in the data set with Staphylococcus aureus; 0.125 µg/mL (≈ 0.231 µM) in the data set with Streptococcus pneumoniae; 0.06 µg/mL (≈ 0.111 µM) against Klebsiella pneumoniae; 32 µg/mL (≈ 59.2 µM) in [1]; 0.25 µg/mL (≈ 0.463 µM) against Haemophilus influenzae; 1 µg/mL (≈ 1.85 µM) against Klebsiella aerogenes. Further, the MIC in the data set with Escherichia coli is 0.25 µg/mL (≈ 0.463 µM); in the data set with Pseudomonas aeruginosa it was greater than 128 µg/mL.

Regarding `N#CC1=C(C(=O)O)N2C(=O)[C@@H](NC(=O)/C(=N/OCCCl)c3csc(N)n3)CN2C1`, the MIC with Staphylococcus aureus is 32 µg/mL (≈ 72.8 µM); in the data set on Streptococcus pneumoniae, 0.5 µg/mL (≈ 1.14 µM); with Klebsiella pneumoniae, 0.125 µg/mL (≈ 0.284 µM); in [1], 16 µg/mL (≈ 36.4 µM); against Haemophilus influenzae, 0.5 µg/mL (≈ 1.14 µM); in the data set on Klebsiella aerogenes, 1 µg/mL (≈ 2.27 µM). Further, the MIC against Escherichia coli is 0.25 µg/mL (≈ 0.568 µM); with Pseudomonas aeruginosa, greater than 128 µg/mL.

`CCCCS(=O)(=O)C1=C(C(=O)O)N2C(=O)[C@@H](NC(=O)/C(=N/OCCCl)c3csc(N)n3)CN2C1`: the MIC with Staphylococcus aureus came out at 8 µg/mL (≈ 15 µM); in the data set on Streptococcus pneumoniae it was 0.125 µg/mL (≈ 0.234 µM); against Klebsiella pneumoniae it was 0.03 µg/mL (≈ 0.0561 µM); in data set [1] it was 16 µg/mL (≈ 29.9 µM); against Haemophilus influenzae, 0.5 µg/mL (≈ 0.935 µM); in the data set on Klebsiella aerogenes it was 1 µg/mL (≈ 1.87 µM). Moreover, the MIC with Escherichia coli was 0.5 µg/mL (≈ 0.935 µM); in the data set on Pseudomonas aeruginosa it was greater than 128 µg/mL.

Consider `CCS(=O)(=O)C1=C(C(=O)O)N2C(=O)[C@@H](NC(=O)/C(=N/OCCF)c3csc(N)n3)CN2C1`, for which the MIC in the data set on Staphylococcus aureus was 16 µg/mL (≈ 32.6 µM); in the data set on Streptococcus pneumoniae it was 0.125 µg/mL (≈ 0.255 µM); with Klebsiella pneumoniae, 0.03 µg/mL (≈ 0.0612 µM); in data set [1], 32 µg/mL (≈ 65.2 µM); against Haemophilus influenzae it was 0.25 µg/mL (≈ 0.51 µM); in the data set on Klebsiella aerogenes, 0.125 µg/mL (≈ 0.255 µM). For the same compound, the MIC with Escherichia coli is 0.06 µg/mL (≈ 0.122 µM); in the data set with Pseudomonas aeruginosa, greater than 128 µg/mL.

For `CCCO/N=C(/C(=O)N[C@H]1CN2CC(S(=O)(=O)CCC)=C(C(=O)O)N2C1=O)c1csc(N)n1`, the MIC with Staphylococcus aureus turned out to be 16 µg/mL (≈ 32 µM); with Streptococcus pneumoniae, 0.125 µg/mL (≈ 0.25 µM); in the data set with Klebsiella pneumoniae it was 0.06 µg/mL (≈ 0.12 µM); in data set [1], 32 µg/mL (≈ 63.9 µM); in the data set on Haemophilus influenzae it was 0.5 µg/mL (≈ 0.999 µM); with Klebsiella aerogenes, 1 µg/mL (≈ 2 µM). Further, the MIC with Escherichia coli is 0.5 µg/mL (≈ 0.999 µM); against Pseudomonas aeruginosa, greater than 128 µg/mL.

In general, half-life refers to the time needed for the level to fall by half in the phase considered.

(Values after ChEMBL document CHEMBL1126865, “Structure-activity relationship within a series of pyrazolidinone antibacterial agents. 2. Effect of side-chain modification on in vitro activity and pharmacokinetic parameters” (J Med Chem, 1993).)
